Hits are enriched below; roughly 2.6% of the tested compounds scored in any of these assays.
Calb FLC: affects C. albicans growth with fluconazole. C. albicans CaCi-2 (fluconazole-resistant clinical isolate) + fluconazole, Alamar Blue growth, 48 h. growth inhibition, % (test concentration not listed). actives 0.57% (n = 300,000);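 active = growth inhibition above about 58% in most replicates, limit read from the data, passing the limit was not always enough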;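 note: all wells also contain fluconazole at 8 µg/ml as a sub-toxic cotreatment; 0% = median of DMSO wells and 100% = median of geldanamycin control wells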
VIM-2 inhibitor: blocks Pseudomonas aeruginosa VIM-2 metallo-beta-lactamase. purified VIM-2, nitrocefin hydrolysis, epi-absorbance fluorescence. inhibition, % at 5.6 µM. actives 0.89% (n = 290,000). AID 1527;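 active = inhibition above the mean of all tested compounds plus 3 SD, cutoff set per screening run, cut at about 7.5% in these data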;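 note: red hydrolysis product quenches plate fluorescence so inhibitors raise well fluorescence; 0% = enzyme with DMSO and 100% = DMSO without enzyme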
IMP-1 inhibitor: blocks Pseudomonas aeruginosa IMP-1 metallo-beta-lactamase | AID 1556 | purified IMP-1, nitrocefin hydrolysis, epi-absorbance fluorescence | inhibition, % at 5.6 µM | actives 0.45% (n = 290,000);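 active = inhibition above the mean plus 3 SD of all compounds in the same screening run, cut at about 4.5% in these data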;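 note: 0% = IMP-1 with DMSO and 100% = DMSO wells lacking enzyme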
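System – purified recombinant IMP-1 beta-lactamase · Input – IMP-1 dispensed at 0.2 nM · Timing – 15 min preincubation plus 25 min reaction at 25 °C · Signal – Epi-absorbance fluorescence, 480 nm excitation, 530 nm emission · Measure – percent IMP-1 inhibition derived from blank-referenced optical density · Controls – Enzyme-plus-DMSO low control, enzyme-free DMSO high control · Replication – singlicate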
ASAP1 inh: ASAP1 ArfGAP inhibition. Q9ULH1. ASAP1-stimulated ARF1 GTP hydrolysis, GDP FP detection. inhibition, % at 16.5 µM. actives 0.19% (n = 360,000); in the data active = inhibition above about 25%;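 note: 0% = vehicle with enzyme and substrate and 100% = no enzyme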
Target sequence (Q9ULH1 325-724 limits assumed): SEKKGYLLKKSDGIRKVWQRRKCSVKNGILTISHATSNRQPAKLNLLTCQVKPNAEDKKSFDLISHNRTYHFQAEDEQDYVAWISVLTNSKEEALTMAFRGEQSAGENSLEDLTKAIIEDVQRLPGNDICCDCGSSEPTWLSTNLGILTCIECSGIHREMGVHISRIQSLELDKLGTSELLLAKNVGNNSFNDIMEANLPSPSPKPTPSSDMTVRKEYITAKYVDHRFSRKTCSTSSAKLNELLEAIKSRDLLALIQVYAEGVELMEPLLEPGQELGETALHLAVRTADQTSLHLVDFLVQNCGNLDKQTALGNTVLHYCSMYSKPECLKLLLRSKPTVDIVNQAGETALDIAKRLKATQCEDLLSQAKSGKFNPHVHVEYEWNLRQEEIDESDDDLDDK
ARFGAP1 inh: inhibits rat ARF GTPase activating protein 1 | Q62848 | Arfgap1-stimulated ARF1 GTP hydrolysis, GDP FP detection | inhibition, % at 16.5 µM | actives 0.26% (n = 360,000);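 active = inhibition above a per-plate limit, mean inhibition of low control wells plus 3 SD, cut at about 25% in these data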;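 note: 0% = DMSO wells with enzyme and 100% = wells lacking Arfgap1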
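System: truncated rat Arfgap1 GAP domain / Medium: HEPES-based buffer, pH 7.5 / Also added: N-terminally truncated human ARF1-GTP substrate / Incubation: enzyme reaction 120 min at 25 °C after 20 min preincubation / Measured by: FP of antibody-bound GDP Alexa 633 tracer, ex 620/em 688 nm / Replicates: singlicate, each compound tested once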
PHOSPHO1 inh: PHOSPHO1 (human) inhibition | Q8TCT1 | recombinant PHOSPHO1, absorbance phosphatase assay | inhibition, % at 13.3 µM | actives 1.1% (n = 290,000) | AID 1565; in the data active = inhibition above about 60%
Target sequence (Q8TCT1 whole entry, looked up): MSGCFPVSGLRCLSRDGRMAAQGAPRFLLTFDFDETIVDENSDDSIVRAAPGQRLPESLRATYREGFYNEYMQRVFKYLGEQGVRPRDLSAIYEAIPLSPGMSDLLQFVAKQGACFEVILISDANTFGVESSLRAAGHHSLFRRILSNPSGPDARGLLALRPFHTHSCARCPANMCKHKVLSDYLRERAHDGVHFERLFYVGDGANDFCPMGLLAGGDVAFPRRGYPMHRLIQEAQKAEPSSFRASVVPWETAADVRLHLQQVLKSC
* = called active by the depositor.

What do the screens show for `CC(C)c1ccccc1NC(=O)Nc1nc(C(N)Cc2ccc(C(F)(F)F)cc2)cs1` (configuration not stated)?
ASAP1 inh: 13; ARFGAP1 inh: 12

Results for CC(NC(=O)c1ccc(-c2ccccc2)cc1)C(c1ccccc1)N1CCOCC1 (configuration not stated) ?
ASAP1 inh: 5; ARFGAP1 inh: -1

How did CCCc1nc2c(C)cc(Br)cn2c1Cc1ccccc1C(F)(F)F do in these assays?
ASAP1 inh: 7; ARFGAP1 inh: 14

Results for O=C1Nc2cnc(Cl)nc2Nc2ccccc21 ?
ASAP1 inh: 0; ARFGAP1 inh: 1

Results for CCOC(=O)CNC(=O)CSc1ccc2nnc(-c3ccc(F)cc3)n2n1 ?
Calb FLC: 4; VIM-2 inhibitor: -2; IMP-1 inhibitor: -4; ASAP1 inh: 12; ARFGAP1 inh: 8; PHOSPHO1 inh: 7

How did Cc1cccn2c(=O)c3cc(C(=O)NCCc4ccccc4)sc3nc12 do in these assays?
Calb FLC: 26; VIM-2 inhibitor: 4; IMP-1 inhibitor: -2; ASAP1 inh: -7; ARFGAP1 inh: -1; PHOSPHO1 inh: 11

How did CCOc1ccc(-c2nnc(SCc3nc4ccccc4[nH]3)n2N)cc1 do in these assays?
Calb FLC: -6; VIM-2 inhibitor: -4; IMP-1 inhibitor: -2; ASAP1 inh: -2; ARFGAP1 inh: 13; PHOSPHO1 inh: 76*

How did Cc1c(NC(=O)Nc2cccc(C(F)(F)F)c2)c(=O)n(-c2ccccc2)n1C do in these assays?
Calb FLC: -5; VIM-2 inhibitor: -2; IMP-1 inhibitor: -4; ASAP1 inh: 5; ARFGAP1 inh: -12; PHOSPHO1 inh: 66*

What do the screens show for `CCn1c(NCc2ccc3c(c2)OCO3)nc2ccccc21`?
Calb FLC: -14; VIM-2 inhibitor: 1; IMP-1 inhibitor: -1; ASAP1 inh: -6; ARFGAP1 inh: 12; PHOSPHO1 inh: 65*

Results for COc1ccc(-n2nc(C(=O)NCC(=O)NC(C)C)c3ccccc3c2=O)cc1Cl ?
Calb FLC: 10; VIM-2 inhibitor: 0; IMP-1 inhibitor: -1; ASAP1 inh: 12; ARFGAP1 inh: 7; PHOSPHO1 inh: 28

Results for C=CCOC(=O)C1=C(C)NC(SCC(=O)N(CC)CC)=C(C#N)C1c1ccccc1 (configuration not stated) ?
Calb FLC: -1; VIM-2 inhibitor: 1; IMP-1 inhibitor: -1; ASAP1 inh: -10; ARFGAP1 inh: 7; PHOSPHO1 inh: 34

What do the screens show for `CCCOc1cccc(-c2nnc(NC(=O)c3ccco3)s2)c1`?
Calb FLC: 88*; VIM-2 inhibitor: -2; IMP-1 inhibitor: -3; ASAP1 inh: -2; ARFGAP1 inh: 8; PHOSPHO1 inh: 12

What do the screens show for `Cc1ccc(Cl)cc1Nc1nc(-c2sc(NC(=O)c3ccco3)nc2C)cs1`?
Calb FLC: 8; VIM-2 inhibitor: -4; IMP-1 inhibitor: -2; ASAP1 inh: 12; ARFGAP1 inh: 1; PHOSPHO1 inh: 42

Results for Oc1sc(C=Nc2ccc(F)cc2)c2ccccc12 ?
Calb FLC: 11; VIM-2 inhibitor: 6; IMP-1 inhibitor: 13*; ASAP1 inh: 7; ARFGAP1 inh: -3; PHOSPHO1 inh: 65*

What do the screens show for `Cc1cc(C)c2c(n1)sc1c(N3CCN(CCO)CC3)ncnc12`?
Calb FLC: 0; VIM-2 inhibitor: 12*; IMP-1 inhibitor: 2; ASAP1 inh: -10; ARFGAP1 inh: -5; PHOSPHO1 inh: 31

How did CCOC(=O)N1CCC(NC(=O)c2cc3c(C)nc4ccccc4c3o2)CC1 do in these assays?
Calb FLC: -1; VIM-2 inhibitor: 2; IMP-1 inhibitor: -1; ASAP1 inh: -7; ARFGAP1 inh: -5; PHOSPHO1 inh: 7

Results for COC(=O)C[C@H]1CC[C@@H](NC(=O)Nc2ccc(C(F)(F)F)cc2)[C@@H](CO)O1 ?
ASAP1 inh: -5; ARFGAP1 inh: -2

What do the screens show for `COc1cccc(C(O)c2nc(-c3cccc(C(F)(F)F)c3)cs2)c1` (configuration not stated)?
ASAP1 inh: -8; ARFGAP1 inh: 9

What do the screens show for `Cc1ccc2nsnc2c1NS(=O)(=O)c1c(C)ccc2nsnc12`?
Calb FLC: -7; VIM-2 inhibitor: -3; IMP-1 inhibitor: -4; ASAP1 inh: -7; ARFGAP1 inh: 3; PHOSPHO1 inh: 21

Results for C(=N\Nc1nncc2ccccc12)/c1ccccn1 ?
Calb FLC: -6; VIM-2 inhibitor: 1; IMP-1 inhibitor: 6.5*; ASAP1 inh: 3; ARFGAP1 inh: 4; PHOSPHO1 inh: 12

How did CC(C)(C)n1nc2c(c1NC(=O)c1ccc(Br)cc1)CS(=O)C2 (configuration not stated) do in these assays?
Calb FLC: -3; VIM-2 inhibitor: -4; IMP-1 inhibitor: -5; ASAP1 inh: -7; ARFGAP1 inh: -2; PHOSPHO1 inh: -2

What do the screens show for `CC(=O)C1=C(C)NC(=S)NC1c1ccc(F)cc1` (configuration not stated)?
ASAP1 inh: -7; ARFGAP1 inh: -7

Results for S=C1NC2(CCCCCC2)NN1c1ccccc1 ?
ASAP1 inh: 16; ARFGAP1 inh: -2

Results for CC1(C)Cc2c(sc3ncn(N)c(=N)c23)CO1 ?
Calb FLC: -17; VIM-2 inhibitor: -1; IMP-1 inhibitor: -3; ASAP1 inh: 0; ARFGAP1 inh: 2; PHOSPHO1 inh: 6

What do the screens show for `O=C(C/C=N\OCc1c(Cl)cccc1Cl)Oc1ccc(Cl)cc1Cl`?
Calb FLC: 14; VIM-2 inhibitor: -2; IMP-1 inhibitor: 12*; ASAP1 inh: 4; ARFGAP1 inh: -12; PHOSPHO1 inh: -7

How did COc1ccccc1-n1c(C)cc(SC)c(C(C)=O)c1=S do in these assays?
Calb FLC: 86*; VIM-2 inhibitor: 1; IMP-1 inhibitor: -2; ASAP1 inh: -7; ARFGAP1 inh: 12; PHOSPHO1 inh: 40

What do the screens show for `NS(=O)(=O)c1ccc(CCNc2nc(CN3CCOCC3)nc3sc4c(c23)CCC4)cc1`?
Calb FLC: 28; VIM-2 inhibitor: 3; IMP-1 inhibitor: -3; ASAP1 inh: -3; ARFGAP1 inh: 4; PHOSPHO1 inh: 35

Results for CCOC(=O)C1(Cc2cccc(OC)c2)CCCN(C(=O)c2cc(C)on2)C1 (configuration not stated) ?
Calb FLC: -4; VIM-2 inhibitor: -3; IMP-1 inhibitor: -2; ASAP1 inh: -9; ARFGAP1 inh: 4; PHOSPHO1 inh: 68*

What do the screens show for `c1ccc(-c2nnc3ccc(N4CCC5(CC4)OCCO5)nn23)cc1`?
Calb FLC: 22; VIM-2 inhibitor: 8.7*; IMP-1 inhibitor: -2; ASAP1 inh: -4; ARFGAP1 inh: -10; PHOSPHO1 inh: 5

What do the screens show for `NC(=O)CC12CC3CC(C1)CC(CC(N)=O)(C3)C2`?
Calb FLC: 87*; VIM-2 inhibitor: -3; IMP-1 inhibitor: -3; ASAP1 inh: -3; ARFGAP1 inh: 6; PHOSPHO1 inh: 9

Results for Cc1ccc(S(=O)(=O)NNc2nc3ccccc3nc2C(F)(F)F)cc1 ?
Calb FLC: -2; VIM-2 inhibitor: -4; IMP-1 inhibitor: -5; ASAP1 inh: -8; ARFGAP1 inh: -11; PHOSPHO1 inh: 92*

Compound activity as filed in PubChem.
